Reference: ChEMBL document CHEMBL4689842, “EUbOPEN Chemogenomics Library wave 1” (2021)

Test system: HEK-293T
Test: Multiplex assay against HEK293T;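 for Population Tubulin-Different-Phenotype (%): share of the cells with healthy nuclei that show this phenotype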
Format: toxicity, cell-based
Details: human
Outline: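 With compound added, live cells were imaged on a CQ1 microscope at 37°C and 5% CO2; staining with Hoechst33342, BioTracker Green Microtubule Cytoskeleton Dye, MitoTracker Red and Annexin V Alexa Fluor 680 had been done at seeding. The CellPathfinder machine-learning gating scheme split cells into Hoechst high-intensity objects or normal cells, normal cells into healthy, pyknosed or fragmented nuclei, and pyknosed cells into mitotic or apoptotic. The tubulin, mitochondrial-mass and membrane-permeability phenotypes are per cents of healthy-nucleus cells.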

[1] = 12 h, 1 µM, compound concentration 1 uM, replicate 1
[2] = 12 h, 1 µM, compound concentration 1 uM, replicate 2
[3] = 12 h, 10 µM, compound concentration 10 uM, replicate 1
[4] = 12 h, 10 µM, compound concentration 10 uM, replicate 2
[5] = 24 h, 1 µM, compound concentration 1 uM, replicate 1
[6] = 24 h, 1 µM, compound concentration 1 uM, replicate 2
[7] = 24 h, 10 µM, compound concentration 10 uM, replicate 1
[8] = 24 h, 10 µM, compound concentration 10 uM, replicate 2
[9] = 48 h, 1 µM, compound concentration 1 uM, replicate 1
[10] = 48 h, 1 µM, compound concentration 1 uM, replicate 2
[11] = 48 h, 10 µM, compound concentration 10 uM, replicate 1
[12] = 48 h, 10 µM, compound concentration 10 uM, replicate 2

## S=C(NCCCc1c[nH]cn1)NCCCN(Cc1ccc(Cl)c(Cl)c1)c1ccc(Br)cn1
[1]
  Population Apoptotic (%): 47%
  Population Fragmented Nuclei (%): 8%
  Population Healthy Nuclei (%): 41%
  Population Hoechst High Intensity Objects (%): 11%
  Population Membrane Permeable-Phenotype (%): 4%
  Population Mitochondria Different-Phenotype (%): 83%
  Population Mitotic Cells (%): 52%
  Population Normal (%): 88%
  Population Pyknosed Nuclei (%): 49%
  Population Tubulin-Different-Phenotype (%): 67%
  Total Cell Count: 310
[2]
  Population Apoptotic (%): 19%
  Population Fragmented Nuclei (%): 5%
  Population Healthy Nuclei (%): 44%
  Population Hoechst High Intensity Objects (%): 3%
  Population Membrane Permeable-Phenotype (%): 22%
  Population Mitochondria Different-Phenotype (%): 29%
  Population Mitotic Cells (%): 80%
  Population Normal (%): 96%
  Population Pyknosed Nuclei (%): 50%
  Population Tubulin-Different-Phenotype (%): 54%
  Total Cell Count: 240
[3]
  Population Apoptotic (%): 88%
  Population Fragmented Nuclei (%): 6%
  Population Healthy Nuclei (%): 2%
  Population Hoechst High Intensity Objects (%): 13%
  Population Membrane Permeable-Phenotype (%): 22%
  Population Mitochondria Different-Phenotype (%): 66%
  Population Mitotic Cells (%): 11%
  Population Normal (%): 86%
  Population Tubulin-Different-Phenotype (%): 77%
  Total Cell Count: 356
[4]
  Population Apoptotic (%): 84%
  Population Fragmented Nuclei (%): 5%
  Population Healthy Nuclei (%): 3%
  Population Hoechst High Intensity Objects (%): 6%
  Population Membrane Permeable-Phenotype (%): 37%
  Population Mitochondria Different-Phenotype (%): 50%
  Population Mitotic Cells (%): 15%
  Population Normal (%): 93%
  Population Pyknosed Nuclei (%): 90%
  Population Tubulin-Different-Phenotype (%): 100%
  Total Cell Count: 220
[5]
  Population Apoptotic (%): 61%
  Population Fragmented Nuclei (%): 13%
  Population Healthy Nuclei (%): 31%
  Population Hoechst High Intensity Objects (%): 15%
  Population Membrane Permeable-Phenotype (%): 8%
  Population Mitochondria Different-Phenotype (%): 73%
  Population Mitotic Cells (%): 38%
  Population Normal (%): 84%
  Population Tubulin-Different-Phenotype (%): 73%
  Total Cell Count: 308
[6]
  Population Apoptotic (%): 20%
  Population Fragmented Nuclei (%): 4%
  Population Healthy Nuclei (%): 40%
  Population Hoechst High Intensity Objects (%): 6%
  Population Membrane Permeable-Phenotype (%): 28%
  Population Mitochondria Different-Phenotype (%): 17%
  Population Mitotic Cells (%): 79%
  Population Normal (%): 93%
  Population Pyknosed Nuclei (%): 54%
  Population Tubulin-Different-Phenotype (%): 52%
  Total Cell Count: 239
[7]
  Population Apoptotic (%): 82%
  Population Fragmented Nuclei (%): 8%
  Population Healthy Nuclei (%): 2%
  Population Hoechst High Intensity Objects (%): 14%
  Population Mitochondria Different-Phenotype (%): 85%
  Population Mitotic Cells (%): 17%
  Population Normal (%): 85%
  Population Pyknosed Nuclei (%): 89%
  Total Cell Count: 366
[8]
  Population Apoptotic (%): 81%
  Population Fragmented Nuclei (%): 7%
  Population Healthy Nuclei (%): 4%
  Population Hoechst High Intensity Objects (%): 12%
  Population Membrane Permeable-Phenotype (%): 0%
  Population Mitochondria Different-Phenotype (%): 22%
  Population Mitotic Cells (%): 18%
  Population Normal (%): 87%
  Population Pyknosed Nuclei (%): 87%
  Population Tubulin-Different-Phenotype (%): 100%
  Total Cell Count: 231
[9]
  Population Apoptotic (%): 49%
  Population Fragmented Nuclei (%): 19%
  Population Healthy Nuclei (%): 4%
  Population Hoechst High Intensity Objects (%): 23%
  Population Membrane Permeable-Phenotype (%): 41%
  Population Mitochondria Different-Phenotype (%): 50%
  Population Mitotic Cells (%): 50%
  Population Normal (%): 76%
  Population Pyknosed Nuclei (%): 75%
  Population Tubulin-Different-Phenotype (%): 83%
  Total Cell Count: 320
[10]
  Population Apoptotic (%): 35%
  Population Fragmented Nuclei (%): 5%
  Population Healthy Nuclei (%): 26%
  Population Hoechst High Intensity Objects (%): 13%
  Population Membrane Permeable-Phenotype (%): 33%
  Population Mitochondria Different-Phenotype (%): 20%
  Population Mitotic Cells (%): 64%
  Population Normal (%): 86%
  Population Pyknosed Nuclei (%): 67%
  Population Tubulin-Different-Phenotype (%): 53%
  Total Cell Count: 234
[11]
  Population Apoptotic (%): 71%
  Population Fragmented Nuclei (%): 11%
  Population Healthy Nuclei (%): 0%
  Population Hoechst High Intensity Objects (%): 17%
  Population Membrane Permeable-Phenotype (%): 0%
  Population Mitochondria Different-Phenotype (%): 100%
  Population Mitotic Cells (%): 28%
  Population Normal (%): 82%
  Population Pyknosed Nuclei (%): 87%
  Total Cell Count: 369
[12]
  Population Apoptotic (%): 87%
  Population Fragmented Nuclei (%): 15%
  Population Healthy Nuclei (%): 9%
  Population Hoechst High Intensity Objects (%): 9%
  Population Membrane Permeable-Phenotype (%): 5%
  Population Mitochondria Different-Phenotype (%): 75%
  Population Mitotic Cells (%): 12%
  Population Normal (%): 90%
  Population Pyknosed Nuclei (%): 74%
  Population Tubulin-Different-Phenotype (%): 100%
  Total Cell Count: 230
